Test results as given in ChEMBL document CHEMBL1138468, “Potent, brain-penetrant, hydroisoindoline-based human neurokinin-1 receptor antagonists” (J Med Chem, 2009).

Tests used:
Substance-P receptor [1] = biological target: T1, Substance-P receptor (Homo sapiens, UniProt P25103); test: Antagonist activity at human NK1 receptor expressed in CHO cells assessed as inhibition of substance P-induced IP1 formation at 100 nM; type: functional, cell-based; design: scale not given: the % may be the effect or the level left
How it was run: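 CHO cells stably expressing recombinant human NK1 receptor; substance-P-evoked IP-1 formation measured with antagonist present at 100 nM; value given as % of substance P response remaining.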

Substance-P receptor [2] = biological target: T1, Substance-P receptor; test: Displacement of [125I]substance P human recombinant NK1 receptor expressed in CHO cells in absence of human serum albumin; type: cell-based
How it was run: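 Competitive radioligand binding with [125I]substance P on CHO cells stably expressing recombinant hNK1 receptor; IC50 determined without and with 50% human serum.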

Gerbillinae [3] = test: Toxicity in iv dosed gerbils brain assessed as inhibition of GR-73632-induced foot tapping after 1 hr; type: organism-based; details: in vivo
Gerbillinae [4] = test: Toxicity in iv dosed gerbils brain assessed as inhibition of GR-73632-induced foot tapping after 24 hrs; type: organism-based; details: in vivo
Rhesus monkey [5] = test: Ex vivo NK1 receptor occupancy in rhesus monkey brain at plasma level of 390 ng/ml; type: functional, Macaca mulatta
Macaca mulatta = species on record: Macaca mulatta; test: Ex vivo NK1 receptor occupancy in rhesus brain at plasma level of 31 ng/ml
Cytochrome P450 3A4 = Cytochrome P450 3A4 (Homo sapiens, UniProt P08684); test: Inhibition of human CYP3A4; type: ADME
[6] = Plasma clearance in rat at 1 mg/kg, iv and 2 mg/kg, po; type: ADME, organism-based
How it was run: (§1)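 Rats dosed at 1 mg/kg iv and 2 mg/kg po; plasma pharmacokinetics (clearance, Vdss, half-life, oral bioavailability) derived.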

Cytochrome P450 2C19 = Cytochrome P450 2C19 (Homo sapiens, UniProt P33261); test: Inhibition of human CYP2C19; type: ADME
Substance-K receptor = biological target: T2, Substance-K receptor (Homo sapiens, UniProt P21452); test: Binding affinity to human NK2 receptor
T2 sequence (P21452 whole entry): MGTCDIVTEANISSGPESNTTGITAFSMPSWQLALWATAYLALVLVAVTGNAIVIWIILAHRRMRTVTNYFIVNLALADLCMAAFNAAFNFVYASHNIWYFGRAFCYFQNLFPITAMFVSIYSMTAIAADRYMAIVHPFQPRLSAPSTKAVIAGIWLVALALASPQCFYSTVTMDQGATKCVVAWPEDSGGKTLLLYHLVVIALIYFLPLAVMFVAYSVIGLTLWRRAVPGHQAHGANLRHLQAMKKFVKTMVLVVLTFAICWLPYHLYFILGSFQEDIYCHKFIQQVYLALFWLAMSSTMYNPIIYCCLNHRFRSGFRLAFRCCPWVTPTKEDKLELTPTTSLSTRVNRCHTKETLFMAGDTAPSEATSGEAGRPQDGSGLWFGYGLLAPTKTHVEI

[7] = Half life in monkey at 0.5 mg/kg, iv and 1 mg/kg, po; type: ADME, organism-based, Macaca mulatta; details: rhesus monkey, in vivo
How it was run: (§2)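 Dogs and monkeys dosed at 0.5 mg/kg iv and 1 mg/kg po; plasma sampled to derive clearance, Vdss, half-life, oral bioavailability and dose-normalised oral AUC(0-∞).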

[8] = Plasma clearance in monkey at 0.5 mg/kg, iv and 1 mg/kg, po; type: ADME, organism-based, Macaca mulatta; details: rhesus monkey; how it was run: as §2
[9] = Plasma clearance in dog at 0.5 mg/kg, iv and 1 mg/kg, po; type: ADME, organism-based, Canis lupus familiaris; how it was run: as §2
[10] = Bioavailability in monkey at 0.5 mg/kg, iv and 1 mg/kg, po; type: ADME, organism-based, Macaca mulatta; details: rhesus monkey, in vivo; how it was run: as §2
Gerbillinae [11] = test: in iv dosed gerbils plasma assessed as inhibition of GR-73632-induced foot tapping after 24 hrs
Rhesus monkey [12] = test: Ex vivo NK1 receptor occupancy in rhesus monkey brain at plasma level of 5 ng/ml; type: functional, Macaca mulatta
How it was run: (§3)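 Rhesus PET with [18F]SPARQ: striatal binding compared before and during steady-state plasma drug level, achieved by iv bolus plus matched constant iv infusion continued through imaging; occupancy vs plasma concentration fit to three-parameter Hill equation.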

Cytochrome P450 2C8 = biological target: T3, Cytochrome P450 2C8 (Homo sapiens, UniProt P10632); test: Inhibition of human CYP2C8; type: ADME
T3 sequence (P10632 whole entry): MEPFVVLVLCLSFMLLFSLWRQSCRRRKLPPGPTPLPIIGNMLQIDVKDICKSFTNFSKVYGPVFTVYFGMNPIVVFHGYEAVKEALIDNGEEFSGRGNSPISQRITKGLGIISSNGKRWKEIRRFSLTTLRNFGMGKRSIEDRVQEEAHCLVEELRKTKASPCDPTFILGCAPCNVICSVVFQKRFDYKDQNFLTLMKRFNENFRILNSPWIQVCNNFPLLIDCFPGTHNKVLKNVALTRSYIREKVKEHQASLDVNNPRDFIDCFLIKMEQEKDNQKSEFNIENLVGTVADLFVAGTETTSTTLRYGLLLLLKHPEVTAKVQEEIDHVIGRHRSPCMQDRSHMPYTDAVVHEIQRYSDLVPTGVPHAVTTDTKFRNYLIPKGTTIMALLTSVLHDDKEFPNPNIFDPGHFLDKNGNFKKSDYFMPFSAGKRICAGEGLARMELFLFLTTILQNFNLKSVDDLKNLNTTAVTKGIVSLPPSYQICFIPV

Rhesus monkey [13] = test: Ex vivo NK1 receptor occupancy in rhesus monkey brain at plasma level of 37 ng/ml; type: functional, Macaca mulatta; how it was run: as §3
Gerbillinae [14] = test: Toxicity in iv dosed gerbils plasma assessed as inhibition of GR-73632-induced foot tapping after 1 hr; type: organism-based
[15] = Bioavailability in rat at 1 mg/kg, iv and 2 mg/kg; type: ADME, organism-based; details: in vivo; how it was run: as §1
Cytochrome P450 1A2 = biological target: T4, Cytochrome P450 1A2 (Homo sapiens, UniProt P05177); test: Inhibition of human CYP1A2; type: ADME
T4 sequence (P05177 whole entry): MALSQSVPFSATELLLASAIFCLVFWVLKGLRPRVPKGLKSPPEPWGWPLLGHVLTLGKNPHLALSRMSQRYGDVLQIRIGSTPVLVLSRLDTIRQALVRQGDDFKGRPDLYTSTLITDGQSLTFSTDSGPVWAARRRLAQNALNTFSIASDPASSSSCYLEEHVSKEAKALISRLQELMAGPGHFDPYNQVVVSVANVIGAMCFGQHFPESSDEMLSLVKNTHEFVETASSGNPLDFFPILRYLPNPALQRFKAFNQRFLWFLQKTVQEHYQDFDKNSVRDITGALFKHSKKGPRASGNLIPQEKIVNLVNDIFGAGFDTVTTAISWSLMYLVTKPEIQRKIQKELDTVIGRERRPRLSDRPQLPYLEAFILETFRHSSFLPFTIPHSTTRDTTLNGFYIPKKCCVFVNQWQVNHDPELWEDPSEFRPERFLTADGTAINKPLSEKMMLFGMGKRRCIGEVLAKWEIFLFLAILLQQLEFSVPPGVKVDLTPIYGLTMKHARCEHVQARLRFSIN

[16] = Half life in dog at 0.5 mg/kg, iv and 1 mg/kg, po; type: ADME, organism-based, Canis lupus familiaris; details: in vivo; how it was run: as §2
[17] = Half life in rat at 1 mg/kg, iv and 2 mg/kg, po; type: ADME, organism-based; details: in vivo; how it was run: as §1
Neuromedin-K receptor = biological target: T5, Neuromedin-K receptor (Homo sapiens, UniProt P29371); test: Binding affinity to human NK3 receptor
T5 sequence (P29371 whole entry): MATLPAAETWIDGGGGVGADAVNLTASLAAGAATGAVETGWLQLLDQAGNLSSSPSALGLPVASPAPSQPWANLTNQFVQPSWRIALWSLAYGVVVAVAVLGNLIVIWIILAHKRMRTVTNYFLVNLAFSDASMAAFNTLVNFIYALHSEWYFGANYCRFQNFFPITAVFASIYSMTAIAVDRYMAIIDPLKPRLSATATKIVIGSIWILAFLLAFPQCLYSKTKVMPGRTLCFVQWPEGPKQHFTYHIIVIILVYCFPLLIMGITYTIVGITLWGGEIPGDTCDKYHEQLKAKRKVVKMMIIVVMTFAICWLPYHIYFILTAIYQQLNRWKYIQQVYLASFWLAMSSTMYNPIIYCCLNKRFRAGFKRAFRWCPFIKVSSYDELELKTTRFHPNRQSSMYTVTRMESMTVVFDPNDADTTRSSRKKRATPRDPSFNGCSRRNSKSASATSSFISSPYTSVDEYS

[18] = Volume of distribution at steady state in monkey at 0.5 mg/kg, iv and 1 mg/kg, po; type: ADME, organism-based, Macaca mulatta; details: rhesus monkey, in vivo, read-out: Vdss; how it was run: as §2
Cytochrome P450 2D6 = Cytochrome P450 2D6 (Homo sapiens, UniProt P10635); test: Inhibition of human CYP2D6; type: ADME
[19] = Bioavailability in dog at 0.5 mg/kg, iv and 1 mg/kg, po; type: ADME, organism-based, Canis lupus familiaris; details: in vivo; how it was run: as §2
[20] = Volume of distribution at steady state in dog at 0.5 mg/kg, iv and 1 mg/kg, po; type: ADME, organism-based, Canis lupus familiaris; details: in vivo, read-out: Vdss; how it was run: as §2
Cytochrome P450 2C9 = Cytochrome P450 2C9 (Homo sapiens, UniProt P11712); test: Inhibition of human CYP2C9; type: ADME
[21] = Volume of distribution at steady state in rat at 1 mg/kg, iv and 2 mg/kg, po; type: ADME, organism-based; details: in vivo, read-out: Vdss; how it was run: as §1

T1 sequence (P25103 whole entry): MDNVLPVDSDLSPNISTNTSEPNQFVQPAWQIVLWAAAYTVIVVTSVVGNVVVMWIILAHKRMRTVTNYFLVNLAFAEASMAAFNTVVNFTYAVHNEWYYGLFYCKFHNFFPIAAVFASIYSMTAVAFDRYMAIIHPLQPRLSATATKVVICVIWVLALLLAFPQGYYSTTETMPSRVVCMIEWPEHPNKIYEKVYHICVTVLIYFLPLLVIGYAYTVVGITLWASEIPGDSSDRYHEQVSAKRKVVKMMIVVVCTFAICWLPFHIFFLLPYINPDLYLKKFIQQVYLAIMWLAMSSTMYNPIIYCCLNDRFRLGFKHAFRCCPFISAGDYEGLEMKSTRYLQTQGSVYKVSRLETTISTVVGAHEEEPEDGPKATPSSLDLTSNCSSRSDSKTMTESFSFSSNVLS
Cytochrome P450 3A4, sequence (P08684 whole entry): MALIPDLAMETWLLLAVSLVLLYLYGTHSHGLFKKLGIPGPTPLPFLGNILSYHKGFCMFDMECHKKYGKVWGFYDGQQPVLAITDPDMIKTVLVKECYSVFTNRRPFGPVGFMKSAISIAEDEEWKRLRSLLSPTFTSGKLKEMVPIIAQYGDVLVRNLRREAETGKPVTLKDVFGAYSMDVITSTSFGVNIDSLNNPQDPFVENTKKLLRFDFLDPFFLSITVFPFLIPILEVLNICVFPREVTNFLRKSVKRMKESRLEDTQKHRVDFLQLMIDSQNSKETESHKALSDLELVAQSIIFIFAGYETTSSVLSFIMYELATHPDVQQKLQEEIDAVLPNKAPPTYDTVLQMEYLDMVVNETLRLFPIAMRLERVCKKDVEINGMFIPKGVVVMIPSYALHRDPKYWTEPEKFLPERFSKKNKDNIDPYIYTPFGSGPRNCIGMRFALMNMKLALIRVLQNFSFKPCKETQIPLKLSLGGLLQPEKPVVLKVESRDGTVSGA
Cytochrome P450 2C19, sequence (P33261 whole entry): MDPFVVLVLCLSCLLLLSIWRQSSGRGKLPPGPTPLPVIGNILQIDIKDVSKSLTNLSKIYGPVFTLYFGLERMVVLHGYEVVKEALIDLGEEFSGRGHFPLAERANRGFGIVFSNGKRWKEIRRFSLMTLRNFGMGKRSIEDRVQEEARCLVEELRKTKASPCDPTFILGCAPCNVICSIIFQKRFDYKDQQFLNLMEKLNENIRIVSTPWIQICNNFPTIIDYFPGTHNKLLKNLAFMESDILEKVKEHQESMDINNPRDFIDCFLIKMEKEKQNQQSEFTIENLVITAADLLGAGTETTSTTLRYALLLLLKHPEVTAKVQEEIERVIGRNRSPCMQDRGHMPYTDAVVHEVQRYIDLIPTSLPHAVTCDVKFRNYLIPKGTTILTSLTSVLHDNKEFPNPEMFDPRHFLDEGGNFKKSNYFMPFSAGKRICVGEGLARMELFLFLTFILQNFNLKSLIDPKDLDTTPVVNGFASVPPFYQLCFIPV
Cytochrome P450 2D6, sequence (P10635 whole entry): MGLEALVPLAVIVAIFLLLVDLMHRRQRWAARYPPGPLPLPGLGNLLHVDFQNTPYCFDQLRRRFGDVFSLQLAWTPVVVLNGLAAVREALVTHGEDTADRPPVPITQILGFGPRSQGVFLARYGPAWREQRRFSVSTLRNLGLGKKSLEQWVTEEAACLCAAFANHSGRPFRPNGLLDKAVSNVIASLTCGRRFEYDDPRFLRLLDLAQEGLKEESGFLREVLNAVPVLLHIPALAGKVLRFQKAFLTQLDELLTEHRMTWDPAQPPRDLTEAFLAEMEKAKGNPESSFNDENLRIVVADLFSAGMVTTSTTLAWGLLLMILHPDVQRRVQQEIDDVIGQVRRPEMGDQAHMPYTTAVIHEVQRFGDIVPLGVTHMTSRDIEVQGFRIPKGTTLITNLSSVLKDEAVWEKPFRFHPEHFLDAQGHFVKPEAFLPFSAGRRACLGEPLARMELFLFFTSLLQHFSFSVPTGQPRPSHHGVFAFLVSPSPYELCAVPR
Cytochrome P450 2C9, sequence (P11712 whole entry): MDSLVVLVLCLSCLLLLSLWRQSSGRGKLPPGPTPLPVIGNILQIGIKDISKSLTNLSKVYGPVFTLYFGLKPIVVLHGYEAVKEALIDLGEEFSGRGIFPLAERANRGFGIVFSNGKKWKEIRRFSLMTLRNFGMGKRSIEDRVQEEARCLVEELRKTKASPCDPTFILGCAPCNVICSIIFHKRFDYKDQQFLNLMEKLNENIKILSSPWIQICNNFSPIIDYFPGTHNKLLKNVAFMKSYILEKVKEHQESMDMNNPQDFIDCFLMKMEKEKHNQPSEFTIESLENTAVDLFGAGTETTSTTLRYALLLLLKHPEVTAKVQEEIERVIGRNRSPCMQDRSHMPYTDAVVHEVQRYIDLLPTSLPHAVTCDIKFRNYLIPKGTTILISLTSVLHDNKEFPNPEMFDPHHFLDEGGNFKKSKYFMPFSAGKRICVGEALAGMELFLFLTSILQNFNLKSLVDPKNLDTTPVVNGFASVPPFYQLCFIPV

C[C@@H](O[C@H]1CC[C@@H]2CN(c3cnccn3)C[C@H]2[C@@H]1c1ccc(F)cc1)c1cc(C(F)(F)F)cc(C(F)(F)F)c1
Activity (Substance-P receptor [1]): 79%
IC50 (Substance-P receptor [2]): 0.525 nM

CC1=C(N2C[C@H]3CC[C@H](O[C@H](C)c4cc(C(F)(F)F)cc(C(F)(F)F)c4)[C@@H](c4ccc(F)cc4)[C@@H]3C2)CCC1=O
Activity (Substance-P receptor [1]): 9%
IC50 (Substance-P receptor [2]): 0.1 nM
ID50 (Gerbillinae [3]): 0.13 mg/kg
ID50 (Gerbillinae [4]): 0.2 mg/kg

C[C@@H](O[C@H]1CC[C@@H]2CNC[C@H]2[C@@H]1c1ccc(F)cc1)c1cc(C(F)(F)F)cc(C(F)(F)F)c1
Activity (Substance-P receptor [1]): 44%
IC50 (Substance-P receptor [2]): 0.15 nM

C[C@@H](O[C@H]1CN(C2=CC(=O)CC2)C[C@@H]1c1ccc(F)cc1)c1cc(C(F)(F)F)cc(C(F)(F)F)c1
Activity (Rhesus monkey [5]): >=90%
Activity (Macaca mulatta): 50%

C[C@@H](O[C@H]1CC[C@@H]2CN(C)C[C@H]2[C@@H]1c1ccc(F)cc1)c1cc(C(F)(F)F)cc(C(F)(F)F)c1
Activity (Substance-P receptor [1]): 54%
IC50 (Substance-P receptor [2]): 0.255 nM

CC(=O)N1C[C@H]2CC[C@H](O[C@H](C)c3cc(C(F)(F)F)cc(C(F)(F)F)c3)[C@@H](c3ccc(F)cc3)[C@@H]2C1
Activity (Substance-P receptor [1]): 40%
IC50 (Substance-P receptor [2]): 0.11 nM

CNC(=O)N1C[C@H]2CC[C@H](O[C@H](C)c3cc(C(F)(F)F)cc(C(F)(F)F)c3)[C@@H](c3ccc(F)cc3)[C@@H]2C1
Activity (Substance-P receptor [1]): 58%
IC50 (Substance-P receptor [2]): 0.09 nM

C[C@@H](O[C@H]1CC[C@@H]2CN(C3=CC(=O)CCC3)C[C@H]2[C@@H]1c1ccc(F)cc1)c1cc(C(F)(F)F)cc(C(F)(F)F)c1
Activity (Substance-P receptor [1]): 4%
IC50 (Substance-P receptor [2]): 0.13 nM
ID50 (Gerbillinae [3]): 0.18 mg/kg
ID50 (Gerbillinae [4]): 0.3 mg/kg

C[C@@H](O[C@H]1CC[C@@H]2CN(C3=CC(=O)CC3)C[C@H]2[C@@H]1c1ccc(F)cc1)c1cc(C(F)(F)F)cc(C(F)(F)F)c1 [SERLOPITANT]
IC50 (Cytochrome P450 3A4): 39000 nM
clearance [6]: 0.7 mL/min/kg
IC50 (Cytochrome P450 2C19): 29000 nM
Ki (Substance-K receptor): 2400 nM
half-life [7]: 24 h
clearance [8]: 1 mL/min/kg
clearance [9]: 0.7 mL/min/kg
Activity (Substance-P receptor [1]): 5%
bioavailability [10]: 69%
IC50 (Substance-P receptor [2]): 0.06 nM
IC50 (Gerbillinae [11]): 6 nM
Activity (Rhesus monkey [12]): 50%
IC50 (Cytochrome P450 2C8): 58000 nM
Activity (Rhesus monkey [13]): 90%
IC50 (Gerbillinae [14]): 6.5 nM
bioavailability [15]: 40%
IC50 (Cytochrome P450 1A2): > 100000 nM
half-life [16]: 31 h
half-life [17]: 24 h
Ki (Neuromedin-K receptor): 2400 nM
Vd [18]: 2 L/kg
IC50 (Cytochrome P450 2D6): 35000 nM
bioavailability [19]: 71%
Vd [20]: 2 L/kg
IC50 (Cytochrome P450 2C9): 30000 nM
ID50 (Gerbillinae [3]): 0.08 mg/kg
ID50 (Gerbillinae [4]): 0.46 mg/kg
Vd [21]: 1.5 L/kg
